Assay results: ChEMBL document CHEMBL1140717, “Acridine-based agents with topoisomerase II activity inhibit pancreatic cancer cell proliferation and induce apoptosis” (J Med Chem, 2008)
pIC50: −log10 of the molar value.

Assays:
[1] = system: MIA PaCa-2; test: Growth inhibition of human MiaPaCa2 cells after 72 hrs by MTT assay; assay type: functional, cell-based; settings: MIA PaCa-2, 72 h
How it was run: (§1)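 Cells maintained in DMEM with 10% fetal calf serum plus L-glutamine, then exposed over 72 h to a range of compound concentrations. Viability read by MTT; percent growth inhibition determined and IC50 estimated from the MTT data.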

[2] = Growth inhibition of human SU86.86 cells after 72 hrs by MTT assay; assay type: functional, cell-based; settings: SU.86.86, 72 h; how it was run: as §1
[3] = system: BXPC-3; test: Growth inhibition of human BXPC3 cells after 72 hrs by MTT assay; assay type: functional, cell-based; settings: BXPC-3, 72 h; how it was run: as §1
[4] = system: MIA PaCa-2; test: Cell cycle arrest in human MiaPaCa2 cells assessed as accumulation at G1 phase at 15 uM after 36 hrs; assay type: functional
How it was run: (§2)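 Cells grown in DMEM with 10% fetal calf serum and L-glutamine, then exposed to diluent or compound at 15 µM final for 36 h. Fixed in 50% ethanol, rehydrated, RNase-treated and stained with 50 µg/mL propidium iodide in 0.1% sodium citrate. Flow cytometry (≥20 000 events per sample) gave the percentage of cells in G1, S and G2/M.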

[5] = system: MIA PaCa-2; test: Cell cycle arrest in human MiaPaCa2 cells assessed as accumulation at S phase at 15 uM after 36 hrs; assay type: functional; how it was run: as §2
[6] = system: MIA PaCa-2; test: Cell cycle arrest in human MiaPaCa2 cells assessed as accumulation at G2/M phase at 15 uM after 36 hrs; assay type: functional; how it was run: as §2
[7] = Cell cycle arrest in human SU86.86 cells assessed as accumulation at G1 phase at 15 uM after 36 hrs; assay type: functional, cell-based; settings: SU.86.86; how it was run: as §2
[8] = Cell cycle arrest in human SU86.86 cells assessed as accumulation at G2/M phase at 15 uM after 36 hrs; assay type: functional, cell-based; settings: SU.86.86; how it was run: as §2
[9] = system: BXPC-3; test: Cell cycle arrest in human BXPC3 cells assessed as accumulation at G1 phase at 15 uM after 36 hrs; assay type: functional; how it was run: as §2
[10] = system: BXPC-3; test: Cell cycle arrest in human BXPC3 cells assessed as accumulation at S phase at 15 uM after 36 hrs; assay type: functional; how it was run: as §2
[11] = system: BXPC-3; test: Cell cycle arrest in human BXPC3 cells assessed as accumulation at G2/M phase at 15 uM after 36 hrs; assay type: functional; how it was run: as §2
[12] = system: MIA PaCa-2; test: Induction of apoptosis in human MiaPaCa2 cells at 15 uM after 48 hrs; assay type: functional
[13] = system: SU.86.86; test: Induction of apoptosis in human SU86.86 cells at 15 uM after 48 hrs; assay type: functional
[14] = system: BXPC-3; test: Induction of apoptosis in human BXPC3 cells at 15 uM after 48 hrs; assay type: functional
How it was run: (§3)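 BXPC-3 cells exposed to diluent or compound for 48 h, then collected and nuclei stained with Hoechst. Three hundred nuclei per field scored as apoptotic when the nucleus was fragmented into multiple discrete fragments; result expressed as percentage of cells in apoptosis.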

[15] = Cell cycle arrest in human SU86.86 cells assessed as accumulation at S phase at 15 uM after 36 hrs; assay type: functional, cell-based; settings: SU.86.86; how it was run: as §2
[16] = system: MIA PaCa-2; test: Induction of apoptosis in human MiaPaCa2 cells at 50 uM after 48 hrs; assay type: functional
[17] = system: SU.86.86; test: Induction of apoptosis in human SU86.86 cells 50 uM after 48 hrs; assay type: functional
[18] = system: BXPC-3; test: Induction of apoptosis in human BXPC3 cells 50 uM after 48 hrs; assay type: functional; how it was run: as §3
[19] = system: MIA PaCa-2; test: Induction of apoptosis in human MiaPaCa2 cells at 25 uM after 48 hrs; assay type: functional
[20] = system: SU.86.86; test: Induction of apoptosis in human SU86.86 cells at 25 uM after 48 hrs; assay type: functional
[21] = system: BXPC-3; test: Induction of apoptosis in human BXPC3 cells at 25 uM after 48 hrs; assay type: functional; how it was run: as §3

Row | pIC50 [1] | pIC50 [3] | Compound | pIC50 [2] | Activity [4] [%] | Activity [5] [%] | Activity [6] [%] | Activity [7] [%] | Activity [8] [%] | Activity [9] [%] | Activity [10] [%] | Activity [11] [%] | Activity [12] [%] | Activity [13] [%] | Activity [14] [%] | Activity [15] [%] | also measured
1 | 4.96 | 4.85 | CCN(CC)C(=O)c1ccc2c(NCCc3c[nH]c4ccccc34)c3ccccc3nc2c1 | 5.00 | 32 | 50 | 18 | 60 | 16 | 76 | 20 | 4 | 42 | 17 | 40 |  | 
2 | 5.22 | 4.92 | CN1CCN(C(=O)c2ccc3c(NCCc4c[nH]c5ccccc45)c4ccccc4nc3c2)CC1 | 5.10 | 29 | 51 | 20 | 50 | 24 | 81 | 12 | 7 | 20 | 34 | 44 | 26 | 
3 | 5.40 |  | CN1CCN(C(=O)c2cccc3c(NCCc4c[nH]c5ccccc45)c4ccccc4nc23)CC1 | 5.00 | 32 | 47 | 21 | 56 | 17 | 83 | 10 | 7 |  |  |  | 27 | Activity [16]: 29%; Activity [17]: 23%; Activity [18]: 32%
4 | 6.00 | 5.15 | CN1CCN(C(=O)c2ccc3c(NC4CCN(Cc5ccccc5)CC4)c4ccccc4nc3c2)CC1 | 5.22 | 28 | 52 | 20 | 53 | 18 | 77 | 16 | 7 |  |  |  | 29 | Activity [19]: 36%; Activity [20]: 30%; Activity [21]: 52%
